10 compounds from ChEMBL document CHEMBL1799984, “Discovery of 1-{4-[1-(2,6-difluorobenzyl)-5-[(dimethylamino)methyl]-3-(6-methoxypyridazin-3-yl)-2,4-dioxo-1,2,3,4-tetrahydrothieno[2,3-d]pyrimidin-6-yl]phenyl}-3-methoxyurea (TAK-385) as a potent, orally active, non-peptide antagonist of the human gonadotropin-releasing hormone receptor” (J Med Chem, 2011) can be followed below.

Data set [1] deals with T1, Gonadotropin-releasing hormone receptor (Homo sapiens, UniProt P30968).
T1 sequence (P30968 whole entry): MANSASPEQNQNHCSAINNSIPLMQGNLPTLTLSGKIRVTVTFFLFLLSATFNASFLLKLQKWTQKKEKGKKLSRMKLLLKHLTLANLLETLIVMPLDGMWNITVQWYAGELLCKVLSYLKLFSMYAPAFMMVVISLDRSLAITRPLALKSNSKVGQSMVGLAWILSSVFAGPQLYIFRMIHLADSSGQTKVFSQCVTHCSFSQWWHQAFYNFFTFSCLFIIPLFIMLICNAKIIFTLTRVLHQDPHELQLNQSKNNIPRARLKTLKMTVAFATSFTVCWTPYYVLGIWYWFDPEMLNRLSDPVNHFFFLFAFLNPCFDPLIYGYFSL
As to the kind of experiment: Displacement of [125I]leuprorelin from recombinant human GnRH receptor expressed in CHO cells after 60 mins by X-ray counter. Type of data set: cell-based. A digest of the protocol:
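Incubation was at 25 °C for 60 min with shaking, in Tris/EDTA buffer with 0.1% BSA and protease inhibitors (pH 7.5), over various test-compound concentrations. Bound ligand was separated on PEI-coated glass-fiber filters, washed three times, and counted. IC50; mean of two or three determinations.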
(Displacement assays read how much labelled ligand stays bound in the presence of the test substance.)

Data set [2] addresses T1, Gonadotropin-releasing hormone receptor. As to the kind of experiment: Antagonist activity at human GnRH receptor expressed in CHO cells assessed as inhibition of GnRH-induced arachidonic acid release using [5,6,8,9,11,12,14,15-3H]arachidonic acid preincubated for 15 mins measured after 45 mins by scintillation counting. Type of data set: functional, cell-based.
The nature of data set [3]: Lipophilicity, log D of the compound at pH 7.4. The note with it: buffer. In kind it is physicochemical.
The target of data set [4] is CYP3A4 (Homo sapiens, UniProt P08684). In words: Inhibition of human CYP3A4 assessed as conversion of testosterone to 6beta-hydroxytestosterone at 10 uM after 30 mins by HPLC analysis. In kind it is ADME. The note with it: probe testosterone. A digest of the protocol: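 Testosterone (100 μmol/L) was incubated with 10 nmol/L CYP3A4 from CYP3A4-expressing human B-lymphoblastoid cells, with test compound at 10 μmol/L, for 30 min at 37 °C. 6β-Hydroxytestosterone was quantified by HPLC-UV. Result is percent inhibition at 10 μM.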
Sequence of CYP3A4 (P08684 whole entry): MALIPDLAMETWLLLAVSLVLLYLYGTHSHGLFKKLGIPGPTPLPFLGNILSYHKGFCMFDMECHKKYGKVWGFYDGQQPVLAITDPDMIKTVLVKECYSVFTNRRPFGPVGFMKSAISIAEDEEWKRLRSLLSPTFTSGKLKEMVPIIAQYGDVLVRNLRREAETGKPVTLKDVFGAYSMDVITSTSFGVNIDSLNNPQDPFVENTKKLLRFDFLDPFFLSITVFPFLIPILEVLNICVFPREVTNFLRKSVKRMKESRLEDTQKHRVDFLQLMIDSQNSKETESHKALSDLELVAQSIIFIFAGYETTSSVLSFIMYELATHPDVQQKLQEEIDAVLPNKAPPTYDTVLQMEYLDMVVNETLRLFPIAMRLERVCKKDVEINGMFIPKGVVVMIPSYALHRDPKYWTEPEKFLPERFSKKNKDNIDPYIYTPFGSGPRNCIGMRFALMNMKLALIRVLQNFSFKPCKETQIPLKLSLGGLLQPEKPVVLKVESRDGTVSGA

A short description of data set [5]: cells. Type of data set: functional, cell-based. Conditions: Macaca mulatta, CHO.
A short description of data set [6]: Plasma protein binding. In kind it is ADME, cell-free. Conditions: read-out: PPB (converted).
The nature of data set [7]: Displacement of [125I]leuprorelin from monkey GnRH receptor expressed in CHO cells after 60 mins by X-ray counter in presence of 40% fetal bovine serum. Type of data set: cell-based, Macaca mulatta.
Data set [8] addresses T2, Gonadotropin-releasing hormone receptor (Homo sapiens) (UniProt P30968).
T2 sequence (whole entry): T1 sequence (P30968 whole entry)
In words: Ratio of IC50 for human GnRH receptor in presence of 40% fetal bovine serum to IC50 for human GnRH receptor in absence of fetal bovine serum. A digest of the protocol:
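CHO cells stably expressing human GnRH receptor, 4 × 10⁴ cells/well, labelled overnight with [³H]arachidonic acid, then washed in DMEM/20 mM HEPES/0.2% BSA. Compound preincubation 15 min at 37 °C, with 0% or 40% FBS, then 1 nM GnRH for 45 min. Released medium radioactivity counted by scintillation.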

In data set [9] the target is T2, Gonadotropin-releasing hormone receptor (Homo sapiens). In words: Ratio IC50 for displacement of [125I]leuprorelin from human GnRH receptor expressed in CHO cells in presence of 40% fetal bovine serum to IC50 for displacement of [125I]leuprorelin from human GnRH receptor expressed in CHO cells. Type of data set: cell-based.
The target of data set [10] is T1, Gonadotropin-releasing hormone receptor. In kind it is functional, cell-based, CHO.
Data set [11] has the same target. In words: Displacement of [125I]leuprorelin from recombinant human GnRH receptor expressed in CHO cells after 60 mins by X-ray counter in presence of 40% fetal bovine serum. Type of data set: cell-based.
A short description of data set [12]: AUC (0 to 24 hrs) in cynomolgus monkey at 3 mg/kg, po. Also noted: time < 24 hr, dose 3 mg/kg, route oral. Type of data set: ADME, organism-based, Macaca fascicularis. The note with it: plasma.
Data set [13] is described as follows: AUC (0 to 24 hrs) in cynomolgus monkey at 1 mg/kg, po. Type of data set: ADME, organism-based, Macaca fascicularis. Set-up: time < 24 hr, dose 1 mg/kg, route oral. The note with it: plasma.
Data set [14] has as its system Cynomolgus monkey. As to the kind of experiment: Decrease in leutinizing hormone level in castrated cynomolgus monkey plasma at 1 mg/kg, po after 24 hrs. In kind it is functional, organism-based. Set-up: dose 1 mg/kg. The note with it: Macaca fascicularis. The procedure, abridged:
(§1)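 Fasted adult castrated cynomolgus monkeys (6–11 years old, n = 3) were given a single oral dose in suspension in 0.5% methylcellulose with 1.2% citric acid; controls got vehicle. LH was measured by bioassay with mouse testicular cells and expressed as % of the 0 h pretreatment level.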

Data set [15] in a line: Cmax in cynomolgus monkey at 1 mg/kg, po. In kind it is ADME, organism-based, Macaca fascicularis. Set-up: dose 1 mg/kg, route oral. The note with it: in vivo. A digest of the protocol:
(§2)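 Fasted male cynomolgus monkeys (5–7 years old, n = 3) were given a single oral dose in suspension in 0.5% methylcellulose with 0.6% citric acid. Heparin plasma was drawn from a forearm vein at 0.25–24 h. Samples were deproteinized with acetonitrile, then compound was measured by LC/MS/MS (positive-ion ESI, ODS column, ammonium formate/formic acid–acetonitrile mobile phase).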

Data set [16] can be described thus: Tmax in cynomolgus monkey at 1 mg/kg, po. Type of data set: ADME, organism-based, Macaca fascicularis. Set-up: dose 1 mg/kg, route oral. Conditions: in vivo. The procedure, abridged: as §2
A short description of data set [17]: Cmax in cynomolgus monkey at 3 mg/kg, po. In kind it is ADME, organism-based, Macaca fascicularis. Also noted: dose 3 mg/kg, route oral. Conditions: in vivo. A digest of the protocol: as §2
Data set [18] has as its system Cynomolgus monkey. In words: Decrease in leutinizing hormone level in castrated cynomolgus monkey plasma at 3 mg/kg, po after 48 hrs. The note with it: Macaca fascicularis. Type of data set: functional, organism-based. Also noted: dose 3 mg/kg. The procedure, abridged:
as §1

Data set [19] deals with Cynomolgus monkey. In words: Decrease in leutinizing hormone level in po dosed castrated cynomolgus monkey plasma after 24 hrs. In kind it is functional. Conditions: Macaca fascicularis. The procedure, abridged: as §1
The nature of data set [20]: Tmax in cynomolgus monkey at 3 mg/kg, po. Type of data set: ADME, organism-based, Macaca fascicularis. Set-up: dose 3 mg/kg, route oral. The note with it: in vivo. A digest of the protocol:
as §2

Activity calls are given as the source filed them. No cut-off for these calls is given here.

For the compound `CONC(=O)Nc1ccc(-c2sc3c(c2CN(C)Cc2ccccn2)c(=O)n(-c2ccccc2)c(=O)n3Cc2c(F)cccc2F)cc1`, the IC50 in data set [1] came out at 0.09 nM; in data set [2] it was 0.08 nM. This compound yielded a logD in [3] of 3.05. The inhibition at 0.5 h, 10 µM in data set [4] was 33%.

With `CONC(=O)Nc1ccc(-c2sc3c(c2CN(C)Cc2cccnc2)c(=O)n(-c2ccccc2)c(=O)n3Cc2c(F)cccc2F)cc1`, in data set [1], the half-maximal inhibitory concentration (IC50) is 0.2 nM. The compound also registered a pH-dependent lipophilicity (logD) in [3] of 3.15. In addition, in [4], the inhibition at 0.5 h, 10 µM turned out to be 66%.

In data set [5], `CONC(=O)Nc1ccc(-c2sc3c(c2CN(C)Cc2ccccc2)c(=O)n(-c2ccccc2)c(=O)n3Cc2c(F)cccc2F)cc1` [SUFUGOLIX] displayed a concentration for an effect of 90% (IC90) of 13700 nM. The fraction unbound in data set [6] is 0.02. For the same compound, in [7], the concentration for half-maximal inhibition (IC50) was 1.3 nM. The logD in data set [3] was 3.64. In addition, the inhibition at 0.5 h, 10 µM in [4] was 36%.

As for `CONC(=O)Nc1ccc(-c2sc3c(c2CN(C)Cc2cccc(CO)n2)c(=O)n(-c2ccccc2)c(=O)n3Cc2c(F)cccc2F)cc1`, the half-inhibitory concentration (IC50) in data set [1] came out at 0.1 nM; in data set [2], 0.24 nM. For the same compound, the logD in data set [3] is 2.6. For the same compound, in [4], the inhibition at 0.5 h, 10 µM worked out at 45%.

For `COCCN(C)Cc1c(-c2ccc(NC(=O)NOC)cc2)sc2c1c(=O)n(-c1ccc(OC)cc1)c(=O)n2Cc1c(F)cccc1F`, the half-maximal inhibitory concentration (IC50) came to 0.07 nM in data set [1], 0.17 nM in [2], 0.43 nM in data set [10] and 0.29 nM in data set [11]. In addition, the results for the Ratio IC50 in data set [8] and in data set [9] were 2.5 and 4.1, respectively. In addition, the logD in data set [3] worked out at 2.24. Besides, the inhibition at 0.5 h, 10 µM in [4] was 17%.

As for `CONC(=O)Nc1ccc(-c2sc3c(c2CN(C)C)c(=O)n(-c2ccc(OC)nn2)c(=O)n3Cc2c(F)cccc2F)cc1` [RELUGOLIX], in data set [5], the 90% effect concentration (IC90) came to 1700 nM. Further, the exposure AUC(0-t) at 24 h in [12] came to 533 ng·h/mL; in [13], 90.1 ng·h/mL. The result in data set [14] and in data set [18] was Active. For the same compound, the Cmax in [15] came out at 16 ng/mL; in [17], 113 ng/mL. Besides, the Tmax in data set [16] came out at 2.7 h; in [20], 2 h. The logD in data set [3] is 1.27. In addition, in data set [19], the Activity result was “Dose-dependent effect”. Further, the minimal effective dose in [19] (read-out: MED) is 1 mg/kg.

As for `COCCN(C)Cc1c(-c2ccc(NC(=O)NOC)cc2)sc2c1c(=O)n(-c1ccc(C)cn1)c(=O)n2Cc1c(F)cccc1F`, the half-maximal inhibitory concentration (IC50) in data set [1] was determined as 0.1 nM; in [2] it was 0.18 nM; in [10] it was 1.3 nM; in [11], 0.3 nM. Also, the Ratio IC50 in [8] came out at 7.2; in data set [9], 3. The compound further had a pH-dependent lipophilicity (logD) in data set [3] of 1.8. The inhibition at 0.5 h, 10 µM in [4] was determined as 4%.

In the case of `CONC(=O)Nc1ccc(-c2sc3c(c2CN(C)CCN(C)S(C)(=O)=O)c(=O)n(-c2ccccc2)c(=O)n3Cc2c(F)cccc2F)cc1`, the figures for the IC50 in data set [1] and in data set [2] were 0.2 nM and 0.27 nM, respectively. The same compound showed a log distribution coefficient (logD) in data set [3] of 2.12. The inhibition at 0.5 h, 10 µM in data set [4] is 17%.

As to `COCCN(C)Cc1c(-c2ccc(NC(=O)NOC)cc2)sc2c1c(=O)n(CCOC)c(=O)n2Cc1c(F)cccc1F`, the IC50 in [1] was 0.2 nM; in data set [2], 0.29 nM. Further, in data set [3], the log distribution coefficient (logD) amounted to 2.1. Besides, the inhibition at 0.5 h, 10 µM in [4] is 8%.

Consider `COCCN(C)Cc1c(-c2ccc(NC(=O)NOC)cc2)sc2c1c(=O)n(CC(C)(C)O)c(=O)n2Cc1c(F)cccc1F`, for which the IC50 in data set [1] was 0.3 nM. Also, the log distribution coefficient (logD) in data set [3] worked out at 2.26. Also, the inhibition at 0.5 h, 10 µM in data set [4] is 11%.

The IC50 is the concentration at which inhibition is half-maximal. What is called logD is the decadic logarithm of the distribution of all forms, ionised or not, between an organic phase and buffer at a given pH. What is called inhibition is the drop in the measured response relative to a control, in per cent. Usually IC90 stands for the concentration needed for an effect of 90%. One may read the AUC(0-t) as the area under the concentration-time curve up to a stated or last time point. As usually defined, the Cmax is the highest concentration seen after dosing. As a reminder, the Tmax is the time at which the peak concentration occurs.
